Source: ChEMBL document CHEMBL5042534, “Fluconazole-COX Inhibitor Hybrids: A Dual-Acting Class of Antifungal Azoles” (2022)
Converted amounts (≈) assume the structure as drawn. The source made the active and inactive calls. No cut-off for these calls is given here.

How the values were obtained:
[1] = tested on: Candida albicans; test: Antifungal activity against Candida albicans SN152 harbouring erg3delta delta/erg11delta delta assessed as […] fungal growth inhibition measured every 40 mins for 48 hrs by double dilution method; format: functional, organism-based; conditions: dose 1-64 µg/ml
Summary of the method: (§1)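 erg3ΔΔ/erg11ΔΔ C. albicans taken from 24 h, 30 °C YPAD-agar colonies, brought to 1×10^-3 OD600 in PBS, then diluted 1:100 in YPAD. Serial twofold drug dilutions from 64 to 1 µg/mL in YPAD. OD600 read every 40 min over 48 h at 30 °C against no-drug and medium-blank controls. Triplicate wells, two independent experiments.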

[2] = tested on: Candida tropicalis; test: Antifungal activity against Candida tropicalis 660 assessed as reduction in drug tolerance by measuring zone of inhibition at 25 ug incubated for 24 to 48 hrs by disk diffusion assay; format: functional, organism-based; conditions: dose 25.0 µg, time 24-48 hrs
Summary of the method: (§2)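 Plated onto casitone agar from 24 h, 30 °C YPAD-agar colonies suspended in PBS. Inoculum OD600 0.02 for C. albicans SN152, 0.025 for C. parapsilosis ATCC 22019 and C. tropicalis 660. Central 6-mm disk holding 25 µg drug. Plates incubated at 30 °C and imaged at 24 h (inhibition zone) and 48 h (tolerant colonies within the zone).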

[3] = tested on: Candida parapsilosis; test: Antifungal activity against Candida parapsilosis ATCC 22019 assessed as reduction in drug tolerance by measuring zone of inhibition at 25 ug incubated for 24 to 48 hrs by disk diffusion assay; format: functional, organism-based; conditions: dose 25.0 µg, time 24-48 hrs; summary of the method: as §2
[4] = tested on: Candida albicans; test: Antifungal activity against Candida albicans SN152 harbouring erg3delta delta/erg11delta delta assessed as fungal growth inhibition incubated for 24 hrs by CLSI based broth double-dilution assay; format: functional
Summary of the method: (§3)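 CLSI M27-A3 broth microdilution with modifications in YPAD. Cells from 24 h, 30 °C YPAD-agar colonies brought to 1×10^-3 OD600 in PBS, then diluted 1:100. Twofold dilutions from 64 to 0.003 µg/mL. After 24 h at 30 °C, MIC80 taken as the lowest concentration giving ≥80% OD600 reduction versus no-drug wells. Triplicate wells, two independent experiments.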

[5] = tested on: Candida albicans; test: Antifungal activity against Candida albicans SN152 assessed as reduction in drug tolerance by measuring zone of inhibition at 25 ug incubated for 24 to 48 hrs by disk diffusion assay; format: functional, organism-based; conditions: dose 25.0 µg, time 24-48 hrs; summary of the method: as §2
[6] = tested on: Candida albicans; test: Antifungal activity against Candida albicans SN152 assessed as fungal growth inhibition incubated for 24 hrs by CLSI based broth double-dilution assay; format: functional
Summary of the method: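 Broth double-dilution per CLSI M27-A3 (minor modifications); colonies from YPAD agar (24 h, 30 °C) suspended in PBS to 1 × 10^-3 OD600 then diluted 1:100 into YPAD; serial twofold dilutions 64–0.003 μg/mL in YPAD; 24 h at 30 °C; OD600 read; MIC80 = lowest concentration reducing OD600 ≥80% versus no-drug wells; triplicate, two independent experiments.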

[7] = tested on: Candida albicans; test: Antifungal activity against Candida albicans SN152 harbouring erg3delta delta/erg11delta delta assessed as […] fungal growth inhibition at 1 to 64 ug/mL measured every 40 mins for 48 hrs by double dilution method; format: functional, organism-based; conditions: dose 1-64 µg/ml; summary of the method: as §1
[8] = tested on: Candida parapsilosis; test: Antifungal activity against Candida parapsilosis ATCC 22019 assessed as fungal growth inhibition incubated for 24 hrs by CLSI based broth double-dilution assay; format: functional; conditions: Lodderomyces parapsilosis; summary of the method: as §3
[9] = tested on: Candida albicans; test: Antifungal activity against Candida albicans SN152 harbouring erg3delta delta/erg11delta delta assessed as […] fungal growth inhibition at 64 ug/mL measured every 40 mins for 48 hrs by double dilution method; format: functional, organism-based; conditions: dose 64.0 µg/ml; summary of the method: as §1

Q: Which Activity [1] does the source give for `CC(C)Cc1ccc(C(C)C(=O)O)cc1` (centres undefined) here?
A: Dose-Dependent Effect

Q: Which Activity [2] does the source give for `CC(C)Cc1ccc([C@H](C)C(=O)NC[C@](O)(Cn2cncn2)c2ccc(F)cc2F)cc1` here?
A: Active

Q: What about the Activity [3] of the same compound?
A: Active

Q: What about the Activity [1] of the same compound?
A: Dose-Dependent Effect

Q: What about the MIC80 [4] of the same compound?
A: 64 µg/mL (≈ 145 µM)

Q: What about the Activity [5] of the same compound?
A: Active

Q: And the MIC80 [6]?
A: 0.003 µg/mL (≈ 0.00678 µM)

Q: With `CC(C(=O)O)c1ccc(-c2ccccc2)c(F)c1` (centres undefined) as the compound, how does the Activity [1] read?
A: Dose-Dependent Effect

Q: Which Activity [2] does the source give for `OC(Cn1cncn1)(Cn1cncn1)c1ccc(F)cc1F` here?
A: Active

Q: What about the Activity [7] of the same compound?
A: inactive

Q: And the Activity [3]?
A: inactive

Q: What about the Activity [5] of the same compound?
A: inactive

Q: `C[C@@H](c1ncncc1F)[C@](O)(Cn1cncn1)c1ccc(F)cc1F` [VORICONAZOLE] was tested. Which MIC80 [8] did it give?
A: 0.015 µg/mL (≈ 0.0429 µM)

Q: What about the Activity [2] of the same compound?
A: Active

Q: What about the Activity [3] of the same compound?
A: inactive

Q: What about the Activity [5] of the same compound?
A: inactive

Q: And the Activity [9]?
A: Active

Q: How did the MIC80 [8] turn out when `C[C@H](C(=O)NC[C@](O)(Cn1cncn1)c1ccc(F)cc1F)c1ccc(-c2ccccc2)c(F)c1` was run?
A: 0.5 µg/mL (≈ 1.04 µM)

Q: What about the Activity [2] of the same compound?
A: Active

Q: And the Activity [3]?
A: Active

Q: What about the Activity [1] of the same compound?
A: Dose-Dependent Effect

Q: And the MIC80 [4]?
A: 64 µg/mL (≈ 133 µM)

Q: What about the Activity [5] of the same compound?
A: Active

Q: What about the MIC80 [6] of the same compound?
A: 0.007 µg/mL (≈ 0.0146 µM)
